Each block holds one compound with its values, some of them ahead of it.
Assays:
σ1 receptor [1] = molecular target: σ1 receptor (Cavia porcellus, UniProt Q60492); experiment: Competition binding assay at σ1 receptors with [3H]; set-up: species or system guinea pig
σ2 receptor [2] = molecular target: T1, σ2 receptor (Cavia porcellus, UniProt H0V073); experiment: Competition binding assay at σ2 receptors with [3H]DTG / 500 nM; set-up: species or system guinea pig
T1 sequence (H0V073 1-176): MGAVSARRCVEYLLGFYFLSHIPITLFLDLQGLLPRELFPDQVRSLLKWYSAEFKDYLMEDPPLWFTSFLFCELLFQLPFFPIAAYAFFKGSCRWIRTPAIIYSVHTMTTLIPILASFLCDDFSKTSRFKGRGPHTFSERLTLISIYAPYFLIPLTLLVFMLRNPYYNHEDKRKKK

[3] = Compound stability in stock buffer for in vitro binding assays; format: physicochemical; conditions: for Purity by HPLC after 25 days in stock buffer: 10^-3 M in water with 1% EtOH and 0.1% or 2.5% AcOH; for State after 25 days in stock buffer: stock buffer 2.5% AcOH, 1% EtOH in water
Procedure, shortened: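 Those prepared as HCl or oxalate salts were held instead in 0.1% AcOH with 1% EtOH. After 25 days in stock buffer, purity of each compound was analysed by analytical HPLC.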

σ2 receptor [4] = conditions: cited from earlier work
σ1 receptor [5] = conditions: cited from earlier work

σ1 receptor (Cavia porcellus, UniProt Q60492), sequence (Q60492 whole entry): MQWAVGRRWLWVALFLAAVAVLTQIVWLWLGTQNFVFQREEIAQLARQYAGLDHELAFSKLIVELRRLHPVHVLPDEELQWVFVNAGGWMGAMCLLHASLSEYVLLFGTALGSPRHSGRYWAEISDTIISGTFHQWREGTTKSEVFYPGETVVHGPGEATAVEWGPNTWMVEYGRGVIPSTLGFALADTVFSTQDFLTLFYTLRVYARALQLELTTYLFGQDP

Compound: 5-bromo-N-(4-(7,8-dimethoxy-2,3,4,5-tetrahydro-1H-benzo[b]azepin-1-yl)butyl)-2,3-dimethoxybenzamide [Compound 7]
Poorer σ1 affinity relative to 6 (σ1 receptor [1]; 7 (7R-1) vs. 6 (7R-2)): 20%
Ki (σ1 receptor [1]; read-out: Ki (nM) σ1, [3H](+)-PTZ, guinea pig brain membranes, mean ± SEM, n = 4): 2560 ± 175 nM
Poorer σ2 affinity relative to 6 (σ2 receptor [2]; 7 (7R-1) vs. 6 (7R-2)): ~30 times
Selectivity Ki σ1 / Ki σ2 (σ2 receptor [2]; ratio of Ki values): 0.29
Purity by HPLC after 25 days in stock buffer [3]: exceeded 95%

Purity by HPLC after 25 days in stock buffer [3]: exceeded 95%
Compound: 5-bromo-N-(4-((3,4-dimethoxyphenethyl)(methyl)amino)butyl)-2,3-dimethoxybenzamide [Compound 9]

Compound: COc1cc2c(cc1OC)CN(CCCCNC(=O)c1cc(Br)cc(OC)c1OC)CC2 [Compound 1]
Ki (σ2 receptor [4]; read-out: Ki (nM) σ2): 8.2 nM

Compound: COc1ccc(CCNCCCCNC(=O)c2cc(Br)cc(OC)c2OC)cc1OC [Compound 2]
Change in σ1 affinity relative to 1 (σ1 receptor [5]): no change
Decrease in σ2 affinity relative to 1 (σ2 receptor [4]; relative to 1): 1700 fold

Compound: COc1cc2c(cc1OC)CN(CCCCNC(=O)c1cc(Br)cc(OC)c1OC)C2 [Compound 3, 5-bromo-N-(4-(5,6-dimethoxyisoindolin-2-yl)butyl)-2,3-dimethoxybenzamide]
Decrease in σ1 affinity relative to 1 (σ1 receptor [1]; relative to 1): approximately 50%
Improvement of σ2 affinity over that of 1 (σ2 receptor [2]; relative to 1): 70%
Purity by HPLC after 25 days in stock buffer [3]: exceeded 95%

Poorest σ1 affinity by a factor compared to 6 and 7 (σ1 receptor [1]; compared to 6 (7R-2) and 7 (7R-1)): 2
Purity by HPLC after 25 days in stock buffer [3]: exceeded 95%
Compound: COc1cc2c(cc1OC)CCN(CCCCNC(=O)c1cc(Br)cc(OC)c1OC)CC2 [Compound 4, 5-bromo-N-(4-(7,8-dimethoxy-4,5-dihydro-1H-benzo[d]azepin-3(2H)-yl)butyl)-2,3-dimethoxybenzamide]

Poorer σ1 affinity, 3 vs. 5 (σ1 receptor [1]; 3 (5R-2) vs. 5 (5R-1)): 3 times
State after 25 days in stock buffer [3]: totally decomposed
Compound: COc1cc2c(cc1OC)N(CCCCNC(=O)c1cc(Br)cc(OC)c1OC)CC2 [Compound 5, 5-bromo-N-(4-(5,6-dimethoxyindolin-1-yl)butyl)-2,3-dimethoxybenzamide]

Purity by HPLC after 25 days in stock buffer [3]: exceeded 95%
Compound: COc1cc2c(cc1OC)CN(CCCCNC(=O)c1cc(Br)cc(OC)c1OC)CCC2 [Compound 6, 5-bromo-N-(4-(7,8-dimethoxy-4,5-dihydro-1H-benzo[c]azepin-2(3H)-yl)butyl)-2,3-dimethoxybenzamide]

σ1 affinity decreased by a factor, relative to 1 (σ1 receptor [1]; relative to 1 (Mach Lead)): 5
σ2 affinity relative to 1 (in words) (σ2 receptor [2]; relative to 1 (Mach Lead)): totally ablated
State after 25 days in stock buffer [3]: totally decomposed
Compound: COc1cc2c(cc1OC)N(CCCCNC(=O)c1cc(Br)cc(OC)c1OC)CCC2 [Compound 8, 5-bromo-N-(4-(6,7-dimethoxy-3,4-dihydroquinolin-1(2H)-yl)butyl)-2,3-dimethoxybenzamide]
